# Screening results (PubChem)
# SENP1 FRET inh = blocks the human SENP1 SUMO protease catalytic domain | Q9P0U3 | recombinant SENP1 catalytic domain, CyPet-SUMO1-YPet FRET cleavage | inhibition, % at 10 µM | 360,000 tested, 0.21% active | AID 624204;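 active = inhibition at least 30% at 10 µM, raw YFP signal under a set limit, fluorescence ratio 0.5 to 1.5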;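 also: 0% = enzyme with DMSO and 100% = no enzyme wells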
#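 Assay system – human recombinant His6-tagged SENP1 catalytic domain enzyme · Input – SENP1 enzyme, 20 pM final · Buffer or medium – Tris pH 8 buffer plus EDTA, NaCl, BME, BSA, NP40, catalase · Schedule – 50 min reaction at room temperature · Technique – FRET read of cyan and yellow fluorescence · Control set – no-enzyme wells low, DMSO-plus-enzyme wells high control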
# ADAM10 inh = ADAM10 inhibition, QFRET primary screen. O14672. recombinant ADAM10, EDANS/DABCYL FRET peptide cleavage, 3 h. inhibition, % at 7 µM. 370,000 tested, 0.62% active. AID 720582;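 active = inhibition above a per-campaign cutoff equal to the mean of compounds falling between control-based bounds plus 3 SD, cut at about 20% in these data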;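 also: 0% = DMSO wells while the 100% control is not disclosed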
# ADAM17 inh = inhibitors of human ADAM17. inhibition, % at 6.95 µM. AID 720648. recombinant ADAM17, EDANS/DABCYL FRET peptide cleavage. P78536. 370,000 tested, 0.83% active;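 active = inhibition above the mean of compounds lying between control limits plus 3 SD, set per campaign, cut at about 8.5% in these data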;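 also: 0% = DMSO-only wells as the low control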
# Target sequence (P78536 215-824 limits assumed): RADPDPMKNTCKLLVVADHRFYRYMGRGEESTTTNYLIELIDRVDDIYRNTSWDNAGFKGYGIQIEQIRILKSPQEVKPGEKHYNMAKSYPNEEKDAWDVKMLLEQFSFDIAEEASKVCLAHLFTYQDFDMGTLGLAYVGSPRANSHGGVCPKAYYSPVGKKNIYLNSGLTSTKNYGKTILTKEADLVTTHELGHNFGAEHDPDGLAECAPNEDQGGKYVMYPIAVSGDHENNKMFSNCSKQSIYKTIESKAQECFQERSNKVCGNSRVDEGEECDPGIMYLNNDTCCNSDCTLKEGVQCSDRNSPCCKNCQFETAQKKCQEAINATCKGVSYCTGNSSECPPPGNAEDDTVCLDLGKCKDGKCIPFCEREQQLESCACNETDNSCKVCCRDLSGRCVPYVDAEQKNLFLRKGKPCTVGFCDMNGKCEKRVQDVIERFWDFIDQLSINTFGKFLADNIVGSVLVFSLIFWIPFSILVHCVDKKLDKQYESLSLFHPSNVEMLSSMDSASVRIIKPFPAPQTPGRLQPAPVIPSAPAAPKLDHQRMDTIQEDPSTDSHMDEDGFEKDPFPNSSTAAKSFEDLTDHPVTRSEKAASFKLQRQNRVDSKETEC
# FAS TE block = inhibitors of human fatty acid synthase thioesterase domain. P49327. recombinant FAS-TE, OMFH fluorogenic substrate, fluorescence endpoint. inhibition, % at 15 µM. 360,000 tested, 0.67% active;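 active = compounds whose normalised, plate-corrected inhibition of enzyme fluorescence in the single-dose primary screen is 50% or more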;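 also: 0% = DMSO with enzyme and 100% = substrate without enzyme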
# FAS-TE inh conf = confirmation of human fatty acid synthase thioesterase inhibitors; inhibition, % at 15 µM; recombinant FAS-TE, OMFH fluorogenic substrate, fluorescence; shares compounds with FAS TE block; 2,300 tested, 45% active;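 active = compounds inhibiting the enzyme by at least 50% at 15 µM in any one of the replicates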;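 also: 0% = enzyme with DMSO only and 100% = wells lacking enzyme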
# An asterisk follows results filed as active; x = not tested or not shown. Sampled rows, rich in hits. Any-hit rate of the full collection: about 1.9%.
SMILES,SENP1 FRET inh,ADAM10 inh,ADAM17 inh,FAS TE block,FAS-TE inh conf
CCOC(=O)[C@@]12CCCC=C1N(CCc1ccc(Cl)cc1)C(=O)[C@H]2CC(=O)NCc1cccc2ccccc12,x,6,4,x,x
CCOC(=O)C1=C(c2ccccc2)NC(=O)NC1c1cc(OC)c(O)c([N+](=O)[O-])c1 (configuration not stated),0,0,-4,-1,x
COC(=O)C1=CC(=O)C=C(OC)[C@@]12Oc1cc(C)cc(OC)c1C2=O,x,-15,-8,x,x
COc1ccc(CN(C)C(=O)COC(=O)c2cc([N+](=O)[O-])ccc2N2CCCC2)c(OC)c1OC,-6,-2,5,70*,31*
Cc1cc(C(=O)N/N=C/c2cc([N+](=O)[O-])ccc2O)c2ccccc2n1,-38,-3,4,77*,97*
CCOC1=C2CN(S(=O)(=O)c3ccc(C)cc3)[C@@H](c3ccc(CC)cc3)C[C@H]2[C@H]2C(=O)N(c3ccccc3)C(=O)[C@H]2C1,-3,0,-3,72*,31
O=C(CSc1nc2ccccc2nc1N1CCCCC1)N1CCN(S(=O)(=O)c2cc(Cl)ccc2Cl)CC1,x,-4,-1,x,x
NC(=O)C1CCN(c2nc(-c3ccc4c(c3)OCCCO4)cs2)CC1,x,2,1,x,x
CCCCCCCCCCCCCCCCCCNc1ccn(C2OC(COP(=O)(O)OCC3OC(n4cc(F)c(=O)[nH]c4=O)CC3O)C(O)C2O)c(=O)n1 (configuration not stated),0,1,-5,55*,27
COC(=O)[C@]12C[C@H](CC(=O)N3CCSCC3)C(=O)N(Cc3ccc(Cl)cc3Cl)C1=C[C@H](C(C)(C)C)O[C@@H]2C,x,-2,-2,x,x
O=C(N/N=C/c1cc([N+](=O)[O-])ccc1O)c1cc(-c2ccccc2)nc2ccccc12,-30,-1,-3,36,x
O=C(N[C@@H](Cc1cccnc1)C(=O)N1CCC[C@H]1C(=O)NCCc1ccccc1Cl)C1CC1,x,-21,-7,x,x
CC(C)C[C@H](NC(=O)c1[nH]cnc1C(=O)N[C@@H](Cc1ccccc1)C(=O)OCc1ccccc1)C(=O)OCc1ccccc1,1,15,3,14,x
CCOc1ccc(CCNC(=O)COC(=O)c2cc([N+](=O)[O-])ccc2N2CCOCC2)cc1OCC,0,-1,1,53*,57*
Cc1ccc(C(=O)c2cnc3cc4c(cc3c2S(=O)(=O)c2ccccc2)OCCO4)cc1,-19,-64,-18,72*,21
COc1ccc(CNC(=O)CC2C[C@H](C(=O)N3CCOCC3)[C@@]3(CCC4CCCC4)c4[nH]c5ccccc5c4CCN3C2=O)cc1OC (some centres not stated),0,2,0,77*,88*
CCN(C(=O)COC(=O)c1cc([N+](=O)[O-])ccc1N1CCOCC1)c1ccccc1,-1,2,1,78*,71*
Nc1cc(OCC(F)(F)F)cc([N+](=O)[O-])c1,-1,2,-2,-2,x
Cc1ccc(S(=O)(=O)/C(C#N)=C/c2c(N3CCN(Cc4ccccc4)CC3)nc3ccccn3c2=O)cc1,-29,-21,-6,81*,8
CC(C)C[C@@H]1NC(=O)[C@H]2C[C@@]3(C)c4ccccc4N[C@H]3N2C1=O,x,-11,-6,x,x
O=C(CN(C1CCCCC1)S(=O)(=O)c1ccc(Cl)cc1)N1CCOCC1,2,7,2,-3,x
O=C(Nc1ccc(F)cc1)N(Cc1cccs1)Cc1cc2cc3c(cc2[nH]c1=O)OCO3,1,-59,-16,55*,34
COc1cc(/C=C2\SC(=S)N(NC(=O)c3cccc(O)c3)C2=O)ccc1O,24,-2,3,-5,x
COc1ccc(C(C(=O)N(C)C2CCCC2)N(Cc2ccc(F)cc2)C(=O)c2cc(C)[nH]n2)cc1OC (configuration not stated),x,3,3,x,x
COc1ccc(CCn2c(=N)c(S(=O)(=O)c3ccc(C)cc3)cc3c(=O)n4ccccc4nc32)cc1,-36,-156,-48,59*,-42
SMILES,SENP1 FRET inh,ADAM10 inh,ADAM17 inh,FAS TE block,FAS-TE inh conf
O=C(NNc1nc(-c2ccccc2)c2cc(Br)ccc2n1)c1ccc(S(=O)(=O)N2CCOCC2)cc1,0,-9,-5,80*,20
Cc1cc(Br)ccc1NC(=O)C(C)c1ccc([N+](=O)[O-])cc1 (configuration not stated),1,17,2,56*,51*
CC(=O)N1c2ccccc2C(C)=NCC1C(=O)NC1CCCCC1 (configuration not stated),x,-6,-4,x,x
CCOC(=O)c1sc(N2C(=O)C(O)=C(C(=O)c3ccco3)C2c2ccc([N+](=O)[O-])cc2)nc1C (configuration not stated),-43,9,4,56*,73*
O=C(Cn1cc([N+](=O)[O-])ccc1=O)N1CCc2ccccc2C1,-2,-15,-3,67*,69*
Cc1ccc(S(=O)(=O)N2C[C@H]3[C@H]4C(=O)N(c5ccccc5)C(=O)[C@H]4CC(=O)[C@H]3[C@@H]2c2ccccc2)cc1,-11,3,2,5,x
C/C(=N\Nc1nc(Cl)c(Cl)cc1Cl)c1ccc(S(=O)(=O)NCc2ccco2)cc1,-3,-10,-3,52*,41
CNC(=O)C1=C(C)n2c(nc3ccccc32)NC1c1ccc(OC)cc1 (configuration not stated),-2,-22,-8,-14,x
CN(Cc1ccccc1)C(=O)COC(=O)c1cc([N+](=O)[O-])ccc1N1CCOCC1,1,-2,0,92*,91*
C=CCN1[C@@H](Cc2ccccc2)COc2cccc(N3CCCC3)c2S1(=O)=O,x,-10,-10,x,x
CN1Cc2nnn(Cc3ccccc3)c2-c2ccccc2S1(=O)=O,x,-2,-7,x,x
CC(C)Oc1ccc(CCC(=O)NNC(=S)Nc2ccccc2)cc1,0,-12,-3,-2,x
COc1ccc(Cl)cc1-c1cc(C(=O)NCc2cccc(Cl)c2)[nH]n1,1,11,5,51*,51*
CCc1cccc2sc(N3CCN(C(=O)c4ccc([N+](=O)[O-])o4)CC3)nc12,3,x,x,52*,40*
Cc1cc(OCC(C)CN2CCC(C(O)(c3ccccc3)c3ccccc3)CC2)ccc1Br (configuration not stated),x,7,2,x,x
N[C@H](C(=O)Nc1ccc(Cl)cc1C(=O)c1ccc[nH]1)c1ccccc1,x,-11,-6,x,x
O=C(NN=Cc1ccccc1O)c1cccc([N+](=O)[O-])c1,3,-3,0,61*,4
O=C(Nc1ccc2c(c1)OCCO2)C(=O)c1c[nH]c2ccccc12,3,13,4,4,x
CC(C)CSc1ncc(-c2cccc(C(F)(F)F)c2)cn1,-3,8,4,51*,49*
O=C(CCCOc1ccccc1)Nc1cccc(S(=O)(=O)N2CCCCC2)c1,0,-3,2,18,x
COc1ccc2cc3cc(C(=O)Nc4ccc(F)cc4)sc3nc2c1,x,-49,-15,x,x
COC(=O)C[C@H]1CC[C@@H]2[C@H](COc3ccc(NC(=O)C(C)C)cc3C(=O)N2C)O1,x,-7,-4,x,x
